Most compounds without a hit are left out; they make up all but 1.6% or so of the library.
14-3-3 Bad PPI: disrupts binding of bovine 14-3-3 zeta to phospho-Bad peptide | TR-FRET 14-3-3zeta/Dy647-pBad peptide displacement, 1 h | 220,000 compounds, 0.71% hits | inhibition, % at 21.7 µM | AID 781;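 active = inhibition above about 70%, limit read from the data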;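 note: 0% = full 14-3-3 plus peptide FRET controls and 100% = background without 14-3-3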
UBC9 SUMO inh: SUMOylation inhibition; P63279; HTRF SUMOylation assay, SAE1/SAE2 + UBC9, in vitro; inhibition, % at 35 µM; 290,000 compounds, 0.36% hits; AID 2006; in the data active = inhibition above about 50%, passing the limit was not always enough
Target sequence (P63279 whole entry, looked up): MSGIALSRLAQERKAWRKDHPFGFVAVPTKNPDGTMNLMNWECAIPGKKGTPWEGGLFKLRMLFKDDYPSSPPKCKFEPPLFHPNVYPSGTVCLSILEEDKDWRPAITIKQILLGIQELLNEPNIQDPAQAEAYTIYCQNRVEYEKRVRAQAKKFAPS
Tb MetRS inh: blocks T. brucei methionyl-tRNA synthetase activity; 360,000 compounds, 0.4% hits; inhibition, % at 11.9 µM; purified T. brucei MetRS, ATP depletion, Kinase-Glo luminescence;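 active = inhibition above a per-plate cutoff of the control wells' mean inhibition plus 3 SD, cut at about 5.5% in these data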;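 note: 0% = DMSO wells median and 100% = median of wells with control inhibitor compound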
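Test system – parasite MetRS enzyme · Reagent – substrates ATP, L-methionine and bulk Escherichia coli tRNA · Doses – 11.9 µM compound single dose, 0.9% DMSO · Times – 15 min enzyme-compound preincubation, 2 h reaction, 10 min detection, 25 °C · Signal – Kinase-Glo luminescence, ATP depletion format · Controls – DMSO-only wells as low control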
p97 ATPase inh: human p97 ATPase inhibition | P55072 | recombinant p97 ATPase, Kinase-Glo ATP luminescence, 3 h | inhibition, % at 8 µM | 220,000 compounds, 0.42% hits | AID 1481; in the data active = inhibition above about 15%;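 note: 0% = DMSO vehicle and 100% = wells lacking enzyme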
eIF4E 4G PPI: inhibitors of eIF4E and eIF4G interaction in translation initiation. P63073+Q04637. TR-FRET eIF4E-eIF4GI(517-606) binding, 2 h. 220,000 compounds, 0.37% hits. inhibition, % at 21.7 µM. AID 782;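 note: 0% = full FRET control wells and 100% = background wells lacking eIF4GI fragment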
p47phox inh: blocks human p47phox regulatory protein of NADPH oxidases; P14598; p47phox/p22phox peptide binding, fluorescence polarization, 2 h; inhibition, % at 24.7 µM; 220,000 compounds, 0.53% hits; AID 1274;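 note: 0% = p47phox with labelled peptide and 100% = labelled peptide alone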
Target sequence (P14598 whole entry, looked up): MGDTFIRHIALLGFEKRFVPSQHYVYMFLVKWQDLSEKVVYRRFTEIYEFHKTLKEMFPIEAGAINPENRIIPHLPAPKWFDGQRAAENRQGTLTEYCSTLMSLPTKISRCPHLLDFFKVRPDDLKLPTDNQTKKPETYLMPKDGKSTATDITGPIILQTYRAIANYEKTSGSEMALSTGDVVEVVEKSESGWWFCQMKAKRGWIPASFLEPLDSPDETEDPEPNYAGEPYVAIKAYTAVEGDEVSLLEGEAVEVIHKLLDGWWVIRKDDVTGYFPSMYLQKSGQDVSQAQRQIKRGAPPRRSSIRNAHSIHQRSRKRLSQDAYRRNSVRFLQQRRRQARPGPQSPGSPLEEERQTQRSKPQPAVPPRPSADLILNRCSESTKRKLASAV
Tb MetRS conf: Trypanosoma brucei MetRS inhibition confirmed; T. brucei MetRS enzyme, luminescence (ATP depletion); shares compounds with Tb MetRS inh; inhibition, % at 11.9 µM; 1,400 compounds, 93% hits; in the data active = inhibition above about 7%
Jurkat tox: counter-screen for T. brucei MetRS inhibitors: Jurkat cell cytotoxicity; 1,400 compounds, 12% hits; shares compounds with Tb MetRS inh; AID 624413; inhibition, % at 8.3 µM; Jurkat cells viability, ATP luminescence; in the data active = inhibition above about 15%;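 note: 0% = vehicle and 100% = reference inhibitor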
TbMetRS FP orth: orthogonal test for Trypanosoma brucei MetRS inhibitors. shares compounds with Tb MetRS inh. purified T. brucei MetRS, fluorescence polarization. inhibition, % at 11.9 µM. 1,400 compounds, 44% hits. AID 651607; in the data active = inhibition above about 17%;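 note: 0% = vehicle wells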
* marks the source's active call; other numbers are inactive results; x = no result shown.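 Rule for the calls, unless noted: active = inhibition above about 30% (limit read from the data); inactive = the rest.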

SMILES | 14-3-3 Bad PPI | UBC9 SUMO inh | Tb MetRS inh | p97 ATPase inh | eIF4E 4G PPI | p47phox inh | Tb MetRS conf | Jurkat tox | TbMetRS FP orth
COc1cc(/C=C2\SC(=Nc3ccccc3OC)NC2=O)ccc1O | x | -13 | 0 | x | x | x | x | x | x
CO[C@@H]1CN(C)C(=O)c2cc(NC(=O)Nc3ccc4c(c3)OCO4)ccc2OC[C@@H](C)N(C)C[C@H]1C | x | x | 0 | x | x | x | x | x | x
Clc1cccc(OCCN2CCCC2)c1 | x | 14 | -2 | x | x | x | x | x | x
Nc1ncnc2c1ncn2[C@@H]1O[C@H](CNS(=O)(=O)c2ccc3c(c2)CCN(C(=O)C(F)(F)F)C3)[C@@H](O)[C@H]1O | x | x | 8.7* | x | x | x | 17* | 16* | 9
c1ccc2cc3[nH]c(CN4CCOCC4)nc3cc2c1 | 1 | 15 | 6.6* | -4 | -1 | -1 | 13* | 10 | -1
CCOC(=O)C1=C(Cc2ccc(F)cc2)C(=O)c2ccccc2C1=O | -3 | 8 | 0 | 2 | 8 | 1 | x | x | x
COc1cc(OC)cc(C2=Cc3ccccc3C(CC(=O)c3ccco3)N2c2ccc(-c3ccc(C(N)=O)cc3)cc2)c1 (centres undefined) | x | x | -1 | x | x | x | x | x | x
O=C(Cc1ccc(Br)cc1)Nc1cccc(S(=O)(=O)N2CCOCC2)c1 | x | x | 55* | x | x | x | 76* | 8 | 57*
Clc1ccc2nc(-c3ccc(Cl)nc3)[nH]c2c1 | x | 20 | 25* | x | x | x | 46* | 15* | 22*
O=C(Cn1cnnn1)NCCc1ccc(Cl)cc1Cl | x | -1 | 9.4* | x | x | x | 18* | 3 | 13
OC[C@@H]1CN(Cc2ccco2)C[C@H](n2cnc3c(NCc4ccc(F)cc4)ncnc32)O1 | x | x | 0 | x | x | x | x | x | x
Cc1nn(CC(=O)NCCc2ccc(Cl)cc2Cl)c(C)c1[N+](=O)[O-] | 15 | -5 | 16* | -8 | 3 | -57 | 33* | -4 | 14
CC(Sc1nc(-c2ccco2)nc2c1c(=O)n(C)c(=O)n2C)C(=O)O (centres undefined) | -7 | 34 | 0 | 2 | 0 | 4 | x | x | x
Cc1ccc2nc(SCC(=O)Nc3ccc(F)c([N+](=O)[O-])c3)[nH]c2c1 | 7 | 4 | 39* | 9 | 8 | -5 | 50* | 19* | 27*
O=C(c1cc(C2CCCCN2C(=O)OCCF)on1)N1CCOCC1 (centres undefined) | x | x | 0 | x | x | x | x | x | x
CC(C)CNC(=O)c1ccccc1NC(=O)CN(c1ccccc1)S(=O)(=O)N(C)C | -3 | 12 | -1 | -2 | 0 | 3 | x | x | x
COc1ccccc1NS(=O)(=O)c1cccc(NC(=O)NCCCl)c1 | -6 | 33 | -1 | 8 | 0 | 4 | x | x | x
COc1ccc(N2CCN(C3CC(=O)N(Cc4ccccc4)C3=O)CC2)cc1 (centres undefined) | -6 | 8 | 0 | 2 | 3 | -13 | x | x | x
NC(=O)Cn1ccc(O)c(Cc2ccc(Cl)cc2Cl)c1=O | x | 16 | 25* | x | x | x | 37* | -7 | 20*
Cc1cccc(C)c1-n1nnnc1C1c2ccccc2C(=O)N1CCCn1ccnc1 (centres undefined) | x | x | -1 | x | x | x | x | x | x
O=C(O)c1ccc(N=NN2CCCCCC2)cc1 | -5 | -4 | 0 | 6 | -1 | -2 | x | x | x
O=C(NCc1nc2ccccc2[nH]1)C1=C[C@H](c2ccccc2)C[C@H](OCCCCO)O1 | -8 | 9 | 39* | x | -9 | -10 | 74* | -5 | 45*
COc1ccc(Cn2cc(Cn3c4ccccc4c(=O)n3C(C)C)nn2)cc1 | x | x | -1 | x | x | x | x | x | x
Cn1nc(C(F)(F)F)c(-c2ccc(Br)cc2)c1NC(=O)Nc1ccc(F)cc1F | -1 | -1 | 25* | 6 | 2 | -8 | 54* | 15 | 31*
COC(=O)c1nnn(CC(=O)NC(=O)Nc2ccccc2)c1C(=O)OC | -5 | 4 | 6.2* | 3 | 6 | -33 | 15* | -7 | 3
SMILES | 14-3-3 Bad PPI | UBC9 SUMO inh | Tb MetRS inh | p97 ATPase inh | eIF4E 4G PPI | p47phox inh | Tb MetRS conf | Jurkat tox | TbMetRS FP orth
COC(=O)C1=C(N)Oc2cc(C)n(CCCn3ccnc3)c(=O)c2C1c1cccc(Cl)c1 (centres undefined) | x | 4 | 19* | x | x | x | 3 | 1 | 4
CCN(C(=O)c1cccnc1SC)C12CC3CC(CC(C3)C1)C2 | x | -2 | 0 | x | x | x | x | x | x
C=CCNC(=S)NNC(=O)COc1ccc2cc(Br)ccc2c1 | -24 | -27 | 19* | 2 | -3 | -5 | 46* | -1 | 24*
O=C(CSc1nc2ncc(Cl)cc2[nH]1)Nc1cccc(F)c1 | x | 8 | 21* | x | x | x | 47* | 2 | 23*
O=C(CSc1nnc2c(n1)[nH]c1ccccc12)Nc1nncs1 | x | 3 | 24* | x | x | x | 43* | -3 | 19*
COc1ccccc1CN=C1Nc2ccccc2CS1 | -4 | -2 | 13* | -3 | -2 | -2 | 32* | -3 | 11
CC(C)CN(C(=O)CCCOc1ccc(Cl)cc1Cl)c1c(N)n(Cc2ccccc2)c(=O)[nH]c1=O | x | x | 0 | x | x | x | x | x | x
COc1ccc(-c2n[nH]c(=S)n2-c2cc(OC)ccc2OC)cc1 | -4 | 27 | 0 | 4 | -8 | 1 | x | x | x
c1ccc2[nH]c(CSc3nc4ccccc4s3)nc2c1 | -8 | -4 | 8.1* | 2 | 12 | -13 | 20* | 7 | 6
Cc1ccc(S(=O)(=O)N2[C@@H](c3cccc(Cl)c3)C(C(=O)OC(C)(C)C)=CC[C@H]2c2ccc(C(C)C)cc2)cc1 | x | x | -1 | x | x | x | x | x | x
Cc1ccc2c(c1)CCCN2C(=O)CCc1nc2ccccc2c(=O)[nH]1 | x | x | 0 | x | x | x | x | x | x
CCCn1cnc2cc(NCc3cccc(OC)c3O)ccc21 | -22 | 7 | 8.4* | 2 | -6 | -7 | 15* | 0 | 3
CCCC(C(=O)O)n1c(O)c(C=C2N=c3ccccc3=N2)sc1=S (centres undefined) | 7 | 8 | 5.8* | 2 | -3 | -8 | 33* | -6 | 10
Cc1nc(N)sc1C(=O)Nc1ccccc1 | 66 | -4 | -2 | -4 | 0 | -10 | x | x | x
O=C(C1=C[C@@H](c2ccc3c(c2)OCO3)C[C@@H](OCCCCO)O1)N1CCN(Cc2ccc3c(c2)OCO3)CC1 | -1 | 6 | 18* | 1 | 0 | -12 | 55* | 2 | 25*
O=C(Oc1cccnc1)c1cccc(Cl)c1 | 54 | 20 | -1 | -1 | 4 | -15 | x | x | x

Assay outcomes: PubChem, several laboratories
